# Experiments:
# Format in all cases: functional
# Mythimna separata [1] = experiment: Insecticidal activity against Mythimna separata (Oriental armyworm) in wheat leaves assessed as mortality rate at 1 mg/mL at 25 degC measured after 10 days by leaf-dipping method relative to control; conditions: 240 h
# Summary of the method: (§1)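 Leaf-dipping assay on pre-third-instar M. separata larvae. Compounds dissolved in acetone at 1 mg/mL; fresh wheat leaves dipped 3 s, then air-dried. Acetone-treated leaves served as control. 30 larvae per compound in groups of 10 per dish, with treated leaves replenished when consumed. After 48 h, larvae were switched to untreated fresh leaves. Corrected mortality = (T − C) × 100/(1 − C); three replicates.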
# Mythimna separata [2] = experiment: Insecticidal activity against Mythimna separata (Oriental armyworm) in wheat leaves assessed as mortality rate at 1 mg/mL at 25 degC measured after 25 days by leaf-dipping method relative to control; conditions: 600 h; summary of the method: as §1
# Mythimna separata [3] = experiment: Insecticidal activity against Mythimna separata (Oriental armyworm) in wheat leaves assessed as mortality rate at 1 mg/mL at 25 degC measured after 35 days by leaf-dipping method relative to control; conditions: 840 h; summary of the method: as §1
Compound,mortality at 1000 µg/mL (Mythimna separata [1]) [%],mortality at 1000 µg/mL (Mythimna separata [2]) [%],mortality at 1000 µg/mL (Mythimna separata [3]) [%]
CC1=C2C(=O)O[C@@H](c3ccoc3)[C@]2(C)CC[C@H]1OC(=O)COc1cccc2cccnc12,13.8,37,51.9
COc1cccc2ccc(C(=O)O[C@@H]3CC[C@]4(C)C(=C3C)C(=O)O[C@H]4c3ccoc3)nc12,20.7,48.1,63
CCCCCCCC(=O)OCC1=C2C(=O)O[C@@H](c3ccoc3)[C@]2(C)CCC1,6.9,25.9,33.3
C[C@@]12CCCC(COC(=O)Cc3ccccc3)=C1C(=O)O[C@H]2c1ccoc1,27.6,33.3,44.4
C[C@@]12CCCC(COC(=O)Cc3cccc4ccccc34)=C1C(=O)O[C@H]2c1ccoc1,20.7,33.3,48.1
C[C@@]12CCCC(COC(=O)c3ccccc3)=C1C(=O)O[C@H]2c1ccoc1,17.2,29.6,29.6
Cc1ccc(C(=O)OCC2=C3C(=O)O[C@@H](c4ccoc4)[C@]3(C)CCC2)cc1,17.2,29.6,29.6
C[C@@]12CCCC(COC(=O)c3ccc(F)cc3)=C1C(=O)O[C@H]2c1ccoc1,10.3,40.7,51.9
C[C@@]12CCCC(COC(=O)c3cccc(F)c3)=C1C(=O)O[C@H]2c1ccoc1,24.1,51.9,55.6
C[C@@]12CCCC(COC(=O)c3ccc(Cl)cc3)=C1C(=O)O[C@H]2c1ccoc1,6.9,25.9,40.7
C[C@@]12CCCC(COC(=O)c3cccc(Br)c3)=C1C(=O)O[C@H]2c1ccoc1,13.8,25.9,33.3
C[C@@]12CCCC(COC(=O)c3ccc(Br)cc3)=C1C(=O)O[C@H]2c1ccoc1,24.1,29.6,33.3
C[C@@]12CCCC(COC(=O)c3cccc([N+](=O)[O-])c3)=C1C(=O)O[C@H]2c1ccoc1,24.1,29.6,44.4
C[C@@]12CCCC(COC(=O)c3ccc([N+](=O)[O-])cc3)=C1C(=O)O[C@H]2c1ccoc1,13.8,33.3,40.7
C[C@@]12CCCC(COC(=O)c3ccc(C#N)cc3)=C1C(=O)O[C@H]2c1ccoc1,6.9,25.9,44.4
C[C@@]12CCCC(COC(=O)c3cccnc3)=C1C(=O)O[C@H]2c1ccoc1,27.6,44.4,51.9
C[C@@]12CCCC(COC(=O)c3ccncc3)=C1C(=O)O[C@H]2c1ccoc1,24.1,48.1,59.3
C[C@@]12CCCC(CO)=C1C(=O)O[C@H]2c1ccoc1,10.3,29.6,40.7
CCCCCCCC(=O)O[C@@H]1CC[C@]2(C)C(=C1C)C(=O)O[C@H]2c1ccoc1,10.3,33.3,48.1

Compound,mortality at 1000 µg/mL (Mythimna separata [1]) [%],mortality at 1000 µg/mL (Mythimna separata [2]) [%],mortality at 1000 µg/mL (Mythimna separata [3]) [%]
CCCCCCCCCCC(=O)O[C@@H]1CC[C@]2(C)C(=C1C)C(=O)O[C@H]2c1ccoc1,20.7,40.7,48.1
CC1=C2C(=O)O[C@@H](c3ccoc3)[C@]2(C)CC[C@H]1OC(=O)Cc1ccccc1,31,37,44.4
CC1=C2C(=O)O[C@@H](c3ccoc3)[C@]2(C)CC[C@H]1OC(=O)Cc1cccc2ccccc12,10.3,29.6,51.9
CC1=C2C(=O)O[C@@H](c3ccoc3)[C@]2(C)CC[C@H]1OC(=O)c1ccccc1,41.4,44.4,44.4
CC1=C2C(=O)O[C@@H](c3ccoc3)[C@]2(C)CC[C@H]1OC(=O)c1ccc(C)cc1,24.1,40.7,40.7
CC1=C2C(=O)O[C@@H](c3ccoc3)[C@]2(C)CC[C@H]1OC(=O)c1ccc(F)cc1,24.1,51.9,63
CC1=C2C(=O)O[C@@H](c3ccoc3)[C@]2(C)CC[C@H]1OC(=O)c1cccc(F)c1,24.1,29.6,44.4
CC1=C2C(=O)O[C@@H](c3ccoc3)[C@]2(C)CC[C@H]1OC(=O)c1ccc(Cl)cc1,20.7,33.3,40.7
CC1=C2C(=O)O[C@@H](c3ccoc3)[C@]2(C)CC[C@H]1OC(=O)c1cccc(Br)c1,20.7,40.7,44.4
CC1=C2C(=O)O[C@@H](c3ccoc3)[C@]2(C)CC[C@H]1OC(=O)c1ccc(Br)cc1,24.1,25.9,37
CC1=C2C(=O)O[C@@H](c3ccoc3)[C@]2(C)CC[C@H]1OC(=O)c1cccc([N+](=O)[O-])c1,10.3,40.7,48.1
CC1=C2C(=O)O[C@@H](c3ccoc3)[C@]2(C)CC[C@H]1OC(=O)c1ccc([N+](=O)[O-])cc1,27.6,40.7,51.9
CC1=C2C(=O)O[C@@H](c3ccoc3)[C@]2(C)CC[C@H]1OC(=O)c1ccc(C#N)cc1,20.7,48.1,55.6
CC1=C2C(=O)O[C@@H](c3ccoc3)[C@]2(C)CC[C@H]1OC(=O)c1cccnc1,20.7,40.7,55.6
CC1=C2C(=O)O[C@@H](c3ccoc3)[C@]2(C)CC[C@H]1OC(=O)c1ccncc1,24.1,48.1,66.7
CC1=C2C(=O)O[C@@H](c3ccoc3)[C@]2(C)CC[C@H]1OC(=O)c1ccco1,31,40.7,51.9
CC1=C2C(=O)O[C@@H](c3ccoc3)[C@]2(C)CC[C@H]1O [4ALPHA-HYDROXYFRAXINELLONE],20.7,37,48.1
CC1=C2C(=O)O[C@@H](c3ccoc3)[C@]2(C)CCC1 [FRAXINELLONE],20.7,33.3,44.4
CC(=O)O[C@@H]1C[C@H](O)[C@@]23CO[C@@H](O)[C@]1(C)[C@@H]2C[C@@H](O)[C@]1(C)[C@@H]3C(=O)[C@H](OC(C)=O)[C@@]2(C)[C@H](c3ccoc3)C[C@H]3O[C@]321 [TOOSENDANIN],27.6,33.3,48.1

# — ChEMBL document CHEMBL3046413, “Synthesis and insecticidal activity of some novel fraxinellone-based esters” (2012)
